The values below come from PubChem BioAssay AID624411 (The Scripps Research Institute Molecular Screening Center, 2012).

The structures appear in SMILES notation. Calls of active or inactive are those of the source.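 How the source made its calls: active means compounds blocking BCL-xL binding with IC50 of 10 µM or lower; inactive means the rest.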

For the assay, the target named is Bcl-2-like protein 1 (Homo sapiens) (UniProt Q07817). The assay can be described thus: Bcl-xL binding to Bim BH3 peptide, probe test – biochemical, fluorescence polarization, probe report, counter-screen for MCL1-BIM inhibitor project, late-stage follow-up (AID 624411). To be noted: GST-BCL-xL / FITC-Bim BH3 fluorescence polarization. The gist of the method:
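Test system: purified GST-Bcl-xL fusion protein, human Bcl-xL; Medium: PBS with 0.001% Brij; Timing: compound incubation 20 min at room temperature; Detection: fluorescence polarization in millipolarization (mP) units.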
Background: Polarisation of emitted light reports the rotation of a fluorescent probe.

Sequence of Bcl-2-like protein 1 (Homo sapiens) (Q07817 whole entry, looked up, the tested form may be a part): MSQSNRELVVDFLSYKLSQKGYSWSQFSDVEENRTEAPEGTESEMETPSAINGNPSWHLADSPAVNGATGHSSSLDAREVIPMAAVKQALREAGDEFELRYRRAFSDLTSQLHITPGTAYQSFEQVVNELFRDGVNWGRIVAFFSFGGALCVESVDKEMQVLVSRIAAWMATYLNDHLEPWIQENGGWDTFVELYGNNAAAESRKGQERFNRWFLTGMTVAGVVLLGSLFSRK

What is called IC50 is the concentration needed to halve the response being measured. Consider `CCN1CCN(C(c2ccc(C(F)(F)F)cc2)c2ccc3cccnc3c2O)CC1` (stereo unspecified), for which the IC50 was > 40 µM (inactive).
